The source made the active and inactive calls.
How the values were obtained:
[1] = biological target: T1, G-protein coupled receptor 84 (Homo sapiens, UniProt Q9NQS5); assay: Agonist activity at Gi coupled human GPR84 expressed in CHO cells assessed as inhibition of forskolin-induced cAMP accumulation at 10 uM after 15 mins in presence of [3H]-cAMP by radiometric assay relative to decanoic acid; assay type: functional, cell-based
Method in brief: (§1)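 Forskolin (10 µM) added with or without test compound for 15 min. Cells lysed in hot (90 °C) EDTA/Triton X-100 solution. cAMP measured radiometrically with bovine adrenal binding protein and [³H]cAMP, expressed as % of forskolin-alone response.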

[2] = biological target: T1, G-protein coupled receptor 84; assay: Agonist activity at Gi coupled human GPR84 expressed in CHO cells assessed as inhibition of forskolin-induced cAMP accumulation after 15 mins in presence of [3H]-cAMP by radiometric assay; assay type: functional, cell-based; method in brief: as §1
[3] = biological target: T1, G-protein coupled receptor 84; assay: Agonist activity at human GPR84 expressed in CHO cells assessed as beta-arrestin recruitment after 90 mins by beta-galactosidase complementation assay; assay type: cell-based
Method in brief: (§2)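 CHO cells co-expressing human GPR84–β-galactosidase fragment and β-arrestin–complementary fragment, 20,000 per well. Compounds in DMSO (final ≤1 %) added for 90 min, then detection reagent for 60 min at rt; luminescence read. Three to five independent experiments in duplicate.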

[4] = biological target: T1, G-protein coupled receptor 84; assay: Agonist activity at human GPR84 expressed in CHO cells assessed as beta-arrestin recruitment at 10 uM after 90 mins by beta-galactosidase complementation assay relative to embelin; assay type: cell-based; method in brief: as §2
[5] = biological target: T2, Free fatty acid receptor 1 (Homo sapiens, UniProt O14842); assay: Agonist activity at Gq protein coupled human FFAR1 expressed in human 1321N1 cells assessed as induction of intracellular calcium level at 10 uM measured at 1.2 secs time interval by Fluo-4-AM dye based fluorescence assay; assay type: functional, cell-based
T2 sequence (O14842 whole entry): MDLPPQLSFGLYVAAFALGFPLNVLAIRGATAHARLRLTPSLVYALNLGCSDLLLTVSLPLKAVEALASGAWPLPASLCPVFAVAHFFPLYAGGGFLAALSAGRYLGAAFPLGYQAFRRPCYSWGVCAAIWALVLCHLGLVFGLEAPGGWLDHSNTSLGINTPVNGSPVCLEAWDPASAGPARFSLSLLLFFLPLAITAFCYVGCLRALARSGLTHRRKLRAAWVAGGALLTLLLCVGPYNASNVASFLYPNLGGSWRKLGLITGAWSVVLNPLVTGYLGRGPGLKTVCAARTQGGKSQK
Method in brief: (§3)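 1321N1 astrocytoma cells retrovirally expressing human FFAR1, 50,000 per well, loaded 60 min at rt in dark with 3 µM Fluo-4-AM and 0.06 % Pluronic F-127 in HBSS. Compounds at 10 µM final; antagonist mode uses 30 min preincubation before TUG-424 (final 1 µM). Fluorescence at 520 nm (excitation 485 nm), 90 reads at 1.2 s intervals. Normalized to TUG-424 at 10 µM (agonist) or 1 µM (antagonist).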

[6] = biological target: T3, Free fatty acid receptor 4 (Homo sapiens) (UniProt Q5NUL3); assay: Agonist activity at human FFAR4 expressed in CHO cells assessed as beta-arrestin recruitment at 10 uM after 90 mins by beta-galactosidase complementation assay; assay type: cell-based
T3 sequence (whole entry): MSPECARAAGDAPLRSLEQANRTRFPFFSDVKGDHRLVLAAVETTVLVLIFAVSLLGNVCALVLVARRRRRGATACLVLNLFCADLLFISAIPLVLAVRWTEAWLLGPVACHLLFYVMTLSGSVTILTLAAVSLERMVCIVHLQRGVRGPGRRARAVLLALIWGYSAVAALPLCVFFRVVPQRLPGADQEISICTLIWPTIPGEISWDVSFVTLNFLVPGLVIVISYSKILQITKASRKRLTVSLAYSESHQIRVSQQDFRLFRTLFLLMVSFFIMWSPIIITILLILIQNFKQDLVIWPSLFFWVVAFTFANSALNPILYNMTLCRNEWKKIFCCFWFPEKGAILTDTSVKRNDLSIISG
Method in brief: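 Human FFAR4 in CHO β-galactosidase complementation cells, 30,000 per well, serum-free F12 ~4 h before assay; final DMSO 1 %, compounds 10 µM. Agonist mode: 90 min with agonist, then detection 60 min rt dark; luminescence. 3–4 experiments in duplicate.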

[7] = biological target: T2, Free fatty acid receptor 1; assay: Antagonist activity at Gq protein coupled human FFAR1 expressed in human 1321N1 cells assessed as inhibition of TUG-424-induced intracellular calcium level preincubated for 30 mins followed by TUG-424 addition measured at 1.2 secs time interval by Fluo-4-AM dye based fluorescence assay; assay type: functional, cell-based; method in brief: as §3
[8] = biological target: T3, Free fatty acid receptor 4 (Homo sapiens); assay: Antagonist activity at human FFAR4 expressed in CHO cells assessed as inhibition of TUG-89-induced beta-arrestin recruitment at 10 uM preincubated for 30 mins followed by TUG-89 addition measured after 90 mins by beta-galactosidase complementation assay; assay type: cell-based
[9] = biological target: T1, G-protein coupled receptor 84; assay: Agonist activity at Gi coupled human GPR84 expressed in CHO cells assessed as inhibition of forskolin-induced cAMP accumulation up to 100 uM preincubated for 5 mins followed by forskolin addition measured after 15 mins in presence of [3H]-cAMP by radiometric assay; assay type: functional, cell-based
Method in brief: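 Concentration-response in CHO-hGPR84 cells. Compound preincubated 5 min, then forskolin 10 µM added for a further 15 min. Maximal forskolin-induced cAMP without agonist set as 100 %. […] Mean ± SEM of 3 independent experiments in duplicate.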

[10] = biological target: T1, G-protein coupled receptor 84; assay: Antagonist activity at Gi coupled human GPR84 expressed in CHO cells assessed as inhibition of decanoic acid-induced receptor activation at 10 uM; assay type: cell-based

T1 sequence (Q9NQS5 whole entry): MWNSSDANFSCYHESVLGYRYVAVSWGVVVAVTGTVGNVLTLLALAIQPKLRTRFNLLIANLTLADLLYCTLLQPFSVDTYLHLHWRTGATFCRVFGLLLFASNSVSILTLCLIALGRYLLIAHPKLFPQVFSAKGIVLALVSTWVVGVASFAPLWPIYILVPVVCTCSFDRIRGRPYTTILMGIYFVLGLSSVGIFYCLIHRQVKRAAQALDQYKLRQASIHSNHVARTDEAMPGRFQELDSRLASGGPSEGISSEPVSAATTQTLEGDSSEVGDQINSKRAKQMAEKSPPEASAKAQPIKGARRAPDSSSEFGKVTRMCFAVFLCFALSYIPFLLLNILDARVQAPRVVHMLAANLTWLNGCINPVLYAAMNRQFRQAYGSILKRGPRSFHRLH

Row | Emax [1] [%] | EC50 [2] [µM] | EC50 [3] [µM] | Emax [4] [%] | Activity [5] | Activity [6] | EC50 [7] [µM] | inhibition [8] | inhibition [9] | inhibition [10] | Structure (SMILES)
1 | 110 | 0.328 | 1.23 | 108 | inactive | inactive | 6.49 | inactive | – | – | Fc1cccc2[nH]cc(Cc3c[nH]c4cccc(F)c34)c12
2 | – | – | – | – | – | – | – | – | inactive | – | c1ccc2c(c1)[nH]c1cc3c(cc12)[nH]c1ccccc13
3 | 0 | > 10 | > 10 | 7 | inactive | inactive | – | inactive | – | inactive | c1cc2c(c(C(c3c[nH]c4ccccc34)c3c[nH]c4ccccc34)c1)OCO2
4 | -24 | > 10 | 6.07 | 199 | inactive | inactive | 8.81 | inactive | – | inactive | CCCC(c1c[nH]c2ccccc12)c1c[nH]c2ccccc12
5 | -10 | > 10 | > 10 | 10 | inactive | inactive | – | inactive | – | inactive | c1ccc2c(C(c3c[nH]c4ccccc34)c3c[nH]c4ccccc34)c[nH]c2c1
6 | -37 | > 10 | > 10 | -3 | inactive | inactive | – | inactive | – | inactive | Cn1cc(Cc2cn(C)c3ccccc23)c2ccccc21
7 | -17 | > 10 | > 10 | -22 | inactive | inactive | – | inactive | – | inactive | O=C1Nc2ccccc2/C1=C/c1c[nH]c2ccccc12
8 | 2 | > 10 | > 10 | 10 | inactive | inactive | – | inactive | – | inactive | Cc1ccc(C(c2c[nH]c3ccccc23)c2c[nH]c3ccccc23)cc1
9 | 5 | > 10 | > 10 | 34 | inactive | inactive | – | inactive | – | inactive | CC(c1c[nH]c2cccc(F)c12)c1c[nH]c2cccc(F)c12
10 | – | – | – | – | – | – | – | – | inactive | – | OCc1c[nH]c2ccccc12
11 | 7 | > 10 | > 10 | -5 | inactive | inactive | – | inactive | – | inactive | Oc1ccc(C(c2c[nH]c3ccccc23)c2c[nH]c3ccccc23)cc1
12 | 111 | 1.14 | > 10 | 25 | inactive | inactive | – | inactive | – | – | Clc1cccc2[nH]cc(Cc3c[nH]c4cccc(Cl)c34)c12
13 | 28 | ≥ 10 | > 10 | -5 | inactive | inactive | – | inactive | – | inactive | O=C(O)c1ccc2[nH]cc(Cc3c[nH]c4ccc(C(=O)O)cc34)c2c1
14 | 16 | > 10 | 7.29 | 167 | inactive | inactive | 8.89 | inactive | – | inactive | CC(C)C(c1c[nH]c2ccccc12)c1c[nH]c2ccccc12
15 | 7 | > 10 | > 10 | -31 | inactive | inactive | – | inactive | – | inactive | COc1ccc2[nH]cc(C=C3C(=O)Nc4ccc(F)cc43)c2c1
16 | -16 | > 10 | > 10 | -7 | inactive | inactive | – | inactive | – | inactive | O=C1Nc2ccccc2C1=Cc1ccc2[nH]ccc2c1
17 | 104 | 0.553 | 19 | 161 | inactive | inactive | – | inactive | – | – | O=C(c1c[nH]c2ccccc12)c1c[nH]c2ccccc12
18 | 42 | ≥ 10 | > 10 | 23 | inactive | inactive | – | inactive | – | inactive | Cc1[nH]c2ccccc2c1Cc1c(C)[nH]c2ccccc12
19 | -5 | > 10 | > 10 | 3 | inactive | inactive | – | inactive | – | inactive | CC(c1c[nH]c2ccccc12)c1c[nH]c2ccccc12 [VIBRINDOLE A]
20 | 43 | ≥ 10 | > 10 | 8 | inactive | inactive | – | inactive | – | inactive | Cn1cc(Cc2c[nH]c3ccccc23)c2ccccc21
21 | 89 | 0.625 | 7.53 | 48 | inactive | inactive | – | inactive | – | – | Fc1ccc2c(Cc3c[nH]c4cc(F)ccc34)c[nH]c2c1
22 | 121 | 0.187 | 10.3 | 92 | inactive | inactive | – | inactive | – | – | Fc1cc2[nH]cc(Cc3c[nH]c4cc(F)c(F)cc34)c2cc1F
23 | -12 | > 10 | 2.27 | 115 | inactive | inactive | – | inactive | – | inactive | c1cnc2[nH]cc(Cc3c[nH]c4ncccc34)c2c1
24 | -4 | > 10 | > 10 | -3 | inactive | inactive | – | inactive | – | inactive | CCCCC(c1c[nH]c2ccccc12)c1c[nH]c2ccccc12
25 | 123 | 0.377 | > 10 | -2 | inactive | inactive | – | inactive | – | – | Fc1ccc2[nH]cc(Cc3c[nH]c4ccc(F)c(F)c34)c2c1F
26 | 4 | > 10 | 5.34 | 118 | inactive | inactive | – | inactive | – | inactive | Clc1ccc2c(Cc3c[nH]c4cc(Cl)ccc34)c[nH]c2c1
